Assay results taken from ChEMBL document CHEMBL1806466, “2-Amino-4-methyl-5-phenylethyl substituted-7-N-benzyl-pyrrolo[2,3-d]pyrimidines as novel antitumor antimitotic agents that also reverse tumor resistance” (Bioorg Med Chem, 2011).
Activity calls are given as the source filed them. The calls are words filed in the database; no cut-off is given here.

What was measured:
SK-OV-3 = test: Antitumor activity against human SKOV3 cells after 48 hrs by sulforhodamine B assay; assay type: functional; settings: SK-OV-3, 48 h
Outline: (§1)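 NCI-60 screen, adherent lines: grown in RPMI 1640 with 5% FBS and 2 mM L-glutamine. Seeded at 5,000–40,000 cells/well by doubling time and preincubated 24 h at 37 °C, 5% CO2, with time-zero plates TCA-fixed. Five concentrations (10-fold or half-log) given for 48 h. Fixed with cold TCA (10% final), then SRB-stained and read at A515. GI50 is 50% reduction of net protein increase versus control.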

TK-10 = test: Antitumor activity against human TK10 cells after 48 hrs by sulforhodamine B assay; assay type: functional; settings: TK-10, 48 h
Outline: (§2)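 NCI-60 panel lines grown in RPMI 1640 with 5% FBS and 2 mM L-glutamine. Cells plated at 5,000–40,000/well by doubling time, given 24 h before drug, then exposed to five concentrations for 48 h at 37 °C. Time-zero plates fixed with TCA. Cells fixed with TCA, stained with 0.4% SRB, read at 515 nm. GI50 = 50% reduction in net protein increase versus control.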

786-0 = test: Antitumor activity against human 786-0 cells after 48 hrs by sulforhodamine B assay; assay type: functional; settings: 786-0, 48 h; outline: as §1
MDA-MB-435 = test: Antitumor activity against human MDA-MB-435 cells after 48 hrs by sulforhodamine B assay; assay type: functional; settings: MDA-MB-435, 48 h; outline: as §1
UACC-257 = test: Antitumor activity against human UACC257 cells after 48 hrs by sulforhodamine B assay; assay type: functional; settings: UACC-257, 48 h; outline: as §2
SR = test: Antitumor activity against human SR cells after 48 hrs by sulforhodamine B assay; assay type: functional
Outline: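 NCI-60 screen, suspension lines: grown in RPMI 1640 with 5% FBS and 2 mM L-glutamine. Seeded at 5,000–40,000 cells/well and preincubated 24 h at 37 °C, 5% CO2, with time-zero plates fixed. Five concentrations (10-fold or half-log) given for 48 h. Settled cells fixed with 80% TCA (16% final), then SRB-stained and read at 515 nm. GI50 is from the net growth relative to time zero and control.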

NCI-H226 = test: Antitumor activity against human NCI-H226 cells after 48 hrs by sulforhodamine B assay; assay type: functional; settings: NCI-H226, 48 h; outline: as §1
T47D = test: Antitumor activity against human T47D cells after 48 hrs by sulforhodamine B assay; assay type: functional; outline: as §2
SF-295 = test: Antitumor activity against human SF295 cells after 48 hrs by sulforhodamine B assay; assay type: functional; settings: SF-295, 48 h; outline: as §1
NCI-H522 = test: Antitumor activity against human NCI-H522 cells after 48 hrs by sulforhodamine B assay; assay type: functional; settings: NCI-H522, 48 h; outline: as §1
SN12C = test: Antitumor activity against human SN12C cells after 48 hrs by sulforhodamine B assay; assay type: functional; outline: as §1
SF-268 = test: Antitumor activity against human SF268 cells after 48 hrs by sulforhodamine B assay; assay type: functional; settings: SF-268, 48 h; outline: as §1
MCF7 [1] = test: Resistance factor, ratio of IC50 for Pgp-deficient human MCF7/VP cells expressing MRP1 in absence of vincristine to IC50 for drug sensitive human MCF7 cells in presence of 1 nM vincristine
HOP-62 = test: Antitumor activity against human HOP62 cells after 48 hrs by sulforhodamine B assay; assay type: functional; settings: HOP-62, 48 h; outline: as §1
Bos taurus = species on record: Bos taurus; test: Effect on bovine brain microtubule depolymerization assessed as decrease in absorbance at wavelength 340 nm after 15 mins
Outline: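 Bovine brain tubulin purified by three assembly/disassembly cycles followed by ion exchange. Tubulin at 2.5 mg/mL […] in 1 M glutamate, pH 6.6, with 4% DMSO, preincubated with compound at 0 °C for 15 min. 0.5 mM GTP then added and samples warmed to 37 °C. A340 monitored about 60 min.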

UACC-62 = test: Antitumor activity against human UACC62 cells after 48 hrs by sulforhodamine B assay; assay type: functional; settings: UACC-62, 48 h; outline: as §2
MDA-MB-231 = test: Antitumor activity against human MDA-MB-231 cells after 48 hrs by sulforhodamine B assay; assay type: functional; settings: MDA-MB-231, 48 h; outline: as §1
HL-60(TB) = test: Antitumor activity against human HL-60(TB) cells after 48 hrs by sulforhodamine B assay; assay type: functional; settings: HL-60, 48 h
Outline: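 NCI-60 screen: cells grown in RPMI 1640 with 5% FBS and 2 mM L-glutamine, seeded at 5,000–40,000 cells/well and incubated 24 h at 37 °C, 5% CO2 before dosing. Five concentrations (10-fold or ½-log dilutions from DMSO stock), 48 h. Suspension cells fixed with 80% TCA (final 16%), stained with 0.4% SRB, A515 read. GI50 calculated against time-zero and control growth.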

MCF7 [2] = test: Cytotoxic activity against drug-sensitive Pgp-, MRP1-deficient human MCF7 cells after 48 hrs by sulforhodamine B assay; settings: MCF7, 48 h
M14 = test: Antitumor activity against human M14 cells after 48 hrs by sulforhodamine B assay; assay type: functional; settings: M14, 48 h; outline: as §1
BT-549 = test: Antitumor activity against human BT549 cells after 48 hrs by sulforhodamine B assay; assay type: functional; settings: BT-549, 48 h; outline: as §1
Malme-3M = test: Antitumor activity against human MALME-3M cells after 48 hrs by sulforhodamine B assay; assay type: functional; outline: as §1
OVCAR-4 = test: Antitumor activity against human OVCAR4 cells after 48 hrs by sulforhodamine B assay; assay type: functional; settings: OVCAR-4, 48 h; outline: as §1
SW-620 = test: Antitumor activity against human SW620 cells after 48 hrs by sulforhodamine B assay; assay type: functional; settings: SW-620, 48 h; outline: as §1
[3] = Cytotoxic activity against Pgp-deficient human MCF7/VP cells expressing MRP1 after 48 hrs by sulforhodamine B assay; assay type: functional, cell-based
Outline: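 Cells plated at ~15% confluency and allowed 24 h to attach, then exposed to varying test concentrations for 48 h. Survival by SRB binding, reported as % decrease in binding versus ethanol solvent controls, mean of three wells. For NCI/ADR, exposure with 0 or 50 nM vinblastine; for MCF-7/VP, with 0 or 1 nM vincristine.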

U-251 = test: Antitumor activity against human U251 cells after 48 hrs by sulforhodamine B assay; assay type: functional; settings: U-251, 48 h; outline: as §2
SNB-19 = test: Antitumor activity against human SNB19 cells after 48 hrs by sulforhodamine B assay; assay type: functional; settings: SNB-19, 48 h; outline: as §1
COLO 205 = test: Antitumor activity against human COLO205 cells after 48 hrs by sulforhodamine B assay; assay type: functional; settings: COLO 205, 48 h; outline: as §1
LOX IMVI = test: Antitumor activity against human LOXIMVI cells after 48 hrs by sulforhodamine B assay; assay type: functional; outline: as §1
MCF7 [4] = test: Resistance factor, ratio of IC50 for drug-resistant […] human NCI/ADR cells expressing Pgp in absence of vinblastin to IC50 for drug-sensitive human MCF7 cells in presence of 50 nM vinblastin; assay type: functional

Work on `COc1cc(CCc2cn(Cc3ccccc3)c3nc(N)nc(C)c23)c(OC)c(OC)c1OC` yielded a GI50 (SK-OV-3) of 2.98 µM, a GI50 (TK-10) of 7.62 µM and a GI50 (786-0) of 4.5 µM. The GI50 (MDA-MB-435) was 0.34 µM, the GI50 (UACC-257) was 10.4 µM and the GI50 (SR) was 2.35 µM. The GI50 (NCI-H226) was 4.27 µM, the GI50 (T47D) was 1.69 µM and the GI50 (SF-295) was 1.39 µM. For the same compound, the GI50 (NCI-H522) was 6.05 µM, the GI50 (SN12C) was 6.86 µM and the GI50 (SF-268) was 4.4 µM. The “Ratio IC50” value (MCF7 [1]) was 0.37, the GI50 (HOP-62) was 3.96 µM and the Activity (Bos taurus) was “Active”. The GI50 (UACC-62) was 2.13 µM, the GI50 (MDA-MB-231) was 3.69 µM and the GI50 (HL-60(TB)) was 2.06 µM. For the same compound, the IC50 (MCF7 [2]) was 24 µM, the GI50 (M14) was 3.33 µM and the GI50 (BT-549) was 9.75 µM. The GI50 (Malme-3M) was 10.4 µM, the GI50 (OVCAR-4) was 8.83 µM and the GI50 (SW-620) was 3.19 µM. It also gave an IC50 [3] of 9 µM, a GI50 (U-251) of 3.93 µM and a GI50 (SNB-19) of 4.68 µM. For the same compound, the GI50 (COLO 205) was 2.8 µM, the GI50 (LOX IMVI) was 5.29 µM and the “Ratio IC50” value (MCF7 [4]) was 0.29.
